From ChEMBL document CHEMBL3352465, “The SAR development of substituted purine derivatives as selective CB2 agonists for the treatment of chronic pain” (Bioorg Med Chem Lett, 2014)
≈ marks a conversion by molar mass, not a printed value. Calls of active or inactive are those of the source. The rule behind the calls is not given here.

Tests used:
Cannabinoid receptor 2 [1] = molecular target: T1, Cannabinoid receptor 2 (Homo sapiens, UniProt P34972); assay: Agonist activity at human CB2 receptor expressed in CHO cells by [35S]-GTPgammaS binding assay; type: functional, cell-based
T1 sequence (P34972 whole entry): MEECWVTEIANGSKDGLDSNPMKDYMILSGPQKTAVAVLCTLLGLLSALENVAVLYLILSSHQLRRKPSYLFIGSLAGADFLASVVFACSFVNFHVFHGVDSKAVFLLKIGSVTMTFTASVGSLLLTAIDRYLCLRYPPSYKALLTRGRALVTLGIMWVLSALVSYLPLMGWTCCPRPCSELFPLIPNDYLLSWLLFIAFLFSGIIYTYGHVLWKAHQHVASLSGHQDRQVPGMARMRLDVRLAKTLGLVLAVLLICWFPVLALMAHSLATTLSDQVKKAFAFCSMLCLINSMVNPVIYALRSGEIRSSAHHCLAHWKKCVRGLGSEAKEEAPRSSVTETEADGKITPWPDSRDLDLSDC

Cannabinoid receptor 2 [2] = molecular target: T1, Cannabinoid receptor 2; assay: Agonist activity at human CB2 receptor expressed in CHO cells by [35S]-GTPgammaS binding assay relative to control; type: functional, cell-based
Cannabinoid receptor 1 [3] = molecular target: T2, Cannabinoid receptor 1 (Homo sapiens, UniProt P21554); assay: Agonist activity at human CB1 receptor expressed in Sf9 cells by [35S]-GTPgammaS binding assay; type: functional
T2 sequence (P21554 whole entry): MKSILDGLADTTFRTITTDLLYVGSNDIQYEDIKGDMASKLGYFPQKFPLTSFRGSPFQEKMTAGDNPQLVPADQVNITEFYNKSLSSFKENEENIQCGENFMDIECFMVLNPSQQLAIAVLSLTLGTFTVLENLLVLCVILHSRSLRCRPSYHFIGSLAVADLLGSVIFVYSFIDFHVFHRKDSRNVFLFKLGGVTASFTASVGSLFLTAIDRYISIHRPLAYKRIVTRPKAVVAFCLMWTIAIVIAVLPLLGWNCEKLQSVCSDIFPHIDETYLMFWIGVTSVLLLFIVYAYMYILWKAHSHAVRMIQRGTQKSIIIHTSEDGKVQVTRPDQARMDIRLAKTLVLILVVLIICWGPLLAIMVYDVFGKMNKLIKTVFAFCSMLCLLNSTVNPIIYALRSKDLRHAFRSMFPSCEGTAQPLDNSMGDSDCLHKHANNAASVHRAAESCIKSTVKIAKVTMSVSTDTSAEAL

Cannabinoid receptor 1 [4] = molecular target: T2, Cannabinoid receptor 1; assay: Agonist activity at human CB1 receptor expressed in Sf9 cells by [35S]-GTPgammaS binding assay relative to control; type: functional
[5] = Drug metabolism in human liver microsomes at 2 uM after 0.5 hr by LC/MS/MS analysis; type: ADME; conditions: read-out: Drug metabolism
[6] = Drug metabolism in rat liver microsomes at 2 uM after 0.5 hr by LC/MS/MS analysis; type: ADME; conditions: read-out: Drug metabolism
[7] = Drug metabolism in dog liver microsomes at 2 uM after 0.5 hr by LC/MS/MS analysis; type: ADME, Canis lupus familiaris; conditions: read-out: Drug metabolism
Rattus norvegicus [8] = species on record: Rattus norvegicus; assay: Inhibition of GABA gated chloride channel in rat cortex at 10 uM by radioligand binding assay
Outline: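 Radioligand binding to GABA-gated chloride channels from rat, run by an outside contract lab.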

[9] = Clearance in Sprague-Dawley rat at 1 mg/kg, iv; type: ADME, organism-based; set-up: dose 1 mg/kg, route intravenous; conditions: in vivo
[10] = Volume of distribution at steady state in Sprague-Dawley rat at 1 mg/kg, iv and 1 mg/kg, po; type: ADME, organism-based; conditions: in vivo, read-out: Vdss
Outline: (§1)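 Plasma PK after intravenous and oral dosing at 1 mg/kg each route; male Sprague-Dawley rats and male Beagle dogs. Clearance and steady-state volume from the iv leg, half-life and bioavailability from the po leg.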

[11] = Half life in Sprague-Dawley rat at 1 mg/kg, po; type: ADME, organism-based; set-up: dose 1 mg/kg, route oral; conditions: in vivo; outline: as §1
[12] = AUC in Sprague-Dawley rat at 1 mg/kg, iv and 1 mg/kg, po; type: ADME, organism-based; conditions: plasma; outline: as §1
[13] = Cmax in Sprague-Dawley rat at 1 mg/kg, iv and 1 mg/kg, po; type: ADME, organism-based; conditions: in vivo; outline: as §1
[14] = Oral bioavailability in Sprague-Dawley rat at 1 mg/kg; type: ADME, organism-based; conditions: in vivo; outline: as §1
[15] = Clearance in Beagle dog at 1 mg/kg, iv; type: ADME, organism-based, Canis lupus familiaris; set-up: dose 1 mg/kg, route intravenous; conditions: in vivo
[16] = Volume of distribution at steady state in Beagle dog at 1 mg/kg, iv and 1 mg/kg, po; type: ADME, organism-based, Canis lupus familiaris; conditions: in vivo, read-out: Vdss; outline: as §1
[17] = Half life in Beagle dog at 1 mg/kg, po; type: ADME, organism-based, Canis lupus familiaris; set-up: dose 1 mg/kg, route oral; conditions: in vivo; outline: as §1
[18] = AUC in Beagle dog at 1 mg/kg, iv and 1 mg/kg, po; type: ADME, organism-based, Canis lupus familiaris; conditions: plasma; outline: as §1
[19] = Cmax in Beagle dog at 1 mg/kg, iv and 1 mg/kg, po; type: ADME, organism-based, Canis lupus familiaris; conditions: in vivo; outline: as §1
[20] = Oral bioavailability in Beagle dog at 1 mg/kg; type: ADME, organism-based, Canis lupus familiaris; conditions: in vivo; outline: as §1
MDCK = assay: Permeability across MDCK cells expressing human P-gp; type: ADME, cell-based, Canis lupus familiaris; conditions: dog
Outline: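 Bi-directional permeability was measured across an MDCK line expressing human P-gp to test whether the compound is a P-gp substrate.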

Cytochrome P450 3A4 = Cytochrome P450 3A4 (Homo sapiens, UniProt P08684); assay: Effect on CYP3A4 (unknown origin) up to 10 uM; type: ADME
Chain of Cytochrome P450 3A4 (P08684 whole entry): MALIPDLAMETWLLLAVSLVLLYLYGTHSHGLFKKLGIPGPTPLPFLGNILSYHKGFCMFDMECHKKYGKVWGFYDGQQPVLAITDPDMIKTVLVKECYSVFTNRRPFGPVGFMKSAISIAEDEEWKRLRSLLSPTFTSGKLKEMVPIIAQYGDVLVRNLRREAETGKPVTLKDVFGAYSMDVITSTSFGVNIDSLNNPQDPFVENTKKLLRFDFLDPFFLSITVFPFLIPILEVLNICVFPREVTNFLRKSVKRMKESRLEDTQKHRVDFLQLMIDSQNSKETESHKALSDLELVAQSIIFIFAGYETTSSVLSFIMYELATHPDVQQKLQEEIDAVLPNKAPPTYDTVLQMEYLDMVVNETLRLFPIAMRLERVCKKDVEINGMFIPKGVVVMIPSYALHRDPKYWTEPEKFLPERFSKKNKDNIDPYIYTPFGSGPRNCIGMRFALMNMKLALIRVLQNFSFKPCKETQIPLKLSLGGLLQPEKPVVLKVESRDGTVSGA

Cytochrome P450 1A2 = molecular target: T3, Cytochrome P450 1A2 (Homo sapiens, UniProt P05177); assay: Effect on CYP1A2 (unknown origin) up to 10 uM; type: ADME
T3 sequence (P05177 whole entry): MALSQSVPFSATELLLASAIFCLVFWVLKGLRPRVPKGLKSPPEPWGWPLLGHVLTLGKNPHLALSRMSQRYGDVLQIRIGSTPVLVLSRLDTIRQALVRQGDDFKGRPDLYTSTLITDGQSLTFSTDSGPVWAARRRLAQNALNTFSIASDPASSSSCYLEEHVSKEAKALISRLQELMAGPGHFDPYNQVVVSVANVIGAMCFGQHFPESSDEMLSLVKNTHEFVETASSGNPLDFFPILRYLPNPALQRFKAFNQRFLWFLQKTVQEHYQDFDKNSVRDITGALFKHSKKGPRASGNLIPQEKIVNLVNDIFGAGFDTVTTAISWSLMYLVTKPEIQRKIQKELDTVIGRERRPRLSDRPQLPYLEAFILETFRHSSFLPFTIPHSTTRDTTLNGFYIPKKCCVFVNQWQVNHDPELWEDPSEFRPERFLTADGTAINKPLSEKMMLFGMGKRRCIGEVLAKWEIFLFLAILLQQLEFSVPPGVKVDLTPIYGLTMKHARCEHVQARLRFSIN

Cytochrome P450 2D6 = Cytochrome P450 2D6 (Homo sapiens, UniProt P10635); assay: Effect on CYP2D6 (unknown origin) up to 10 uM; type: ADME
Chain of Cytochrome P450 2D6 (P10635 whole entry): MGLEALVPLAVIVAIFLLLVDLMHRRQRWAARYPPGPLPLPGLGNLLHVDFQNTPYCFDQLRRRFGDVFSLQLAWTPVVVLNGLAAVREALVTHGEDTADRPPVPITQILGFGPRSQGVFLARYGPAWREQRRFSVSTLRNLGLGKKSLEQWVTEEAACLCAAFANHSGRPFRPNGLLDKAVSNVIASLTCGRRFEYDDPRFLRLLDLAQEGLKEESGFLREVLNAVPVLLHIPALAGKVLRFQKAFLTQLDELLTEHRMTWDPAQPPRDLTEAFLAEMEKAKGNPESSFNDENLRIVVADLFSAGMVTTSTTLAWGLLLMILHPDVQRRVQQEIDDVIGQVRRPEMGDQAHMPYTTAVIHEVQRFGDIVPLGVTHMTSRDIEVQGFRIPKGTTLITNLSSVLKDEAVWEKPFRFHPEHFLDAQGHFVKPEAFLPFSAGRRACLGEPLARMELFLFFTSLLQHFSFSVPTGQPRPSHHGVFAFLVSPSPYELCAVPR

Cytochrome P450 2C9 = Cytochrome P450 2C9 (Homo sapiens, UniProt P11712); assay: Effect on CYP2C9 (unknown origin) up to 10 uM; type: ADME
Chain of Cytochrome P450 2C9 (P11712 whole entry): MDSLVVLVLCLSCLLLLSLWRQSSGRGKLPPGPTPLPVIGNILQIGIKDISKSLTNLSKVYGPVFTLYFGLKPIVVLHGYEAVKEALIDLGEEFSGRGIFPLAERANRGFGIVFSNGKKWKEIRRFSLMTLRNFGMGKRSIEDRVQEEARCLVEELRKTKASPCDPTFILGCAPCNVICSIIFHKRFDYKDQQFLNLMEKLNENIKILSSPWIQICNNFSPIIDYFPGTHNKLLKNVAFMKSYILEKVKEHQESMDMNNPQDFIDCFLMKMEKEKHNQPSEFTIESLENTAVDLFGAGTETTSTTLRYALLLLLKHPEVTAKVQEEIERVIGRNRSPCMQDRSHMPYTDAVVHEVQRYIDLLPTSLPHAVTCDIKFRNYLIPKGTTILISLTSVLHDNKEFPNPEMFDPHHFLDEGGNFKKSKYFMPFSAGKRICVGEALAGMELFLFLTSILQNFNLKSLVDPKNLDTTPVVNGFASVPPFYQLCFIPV

CYP3A4 = CYP3A4 (Homo sapiens, UniProt P08684); assay: Drug metabolism assessed as human CYP3A4-mediated oxidative compound turnover; type: ADME; conditions: recombinant enzyme, read-out: Drug metabolism
Chain of CYP3A4 (P08684 whole entry, canonical isoform): as the sequence (P08684 whole entry) above
Outline: (§2)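 Oxidative turnover was assessed with recombinant human P450 enzymes to identify which isoforms contribute to metabolite formation.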

CYP2C9 = CYP2C9 (Homo sapiens, UniProt P11712); assay: Drug metabolism assessed as human CYP2C9-mediated compound turnover; type: ADME; conditions: recombinant enzyme, read-out: Drug metabolism; outline: as §2
Chain of CYP2C9 (P11712 whole entry): as the sequence (P11712 whole entry) above

CYP1A2 = molecular target: T4, CYP1A2 (Homo sapiens, UniProt P05177); assay: Drug metabolism assessed as human CYP1A2-mediated compound turnover; type: ADME; conditions: recombinant enzyme, read-out: Drug metabolism; outline: as §2
T4 sequence (P05177 whole entry): T3 sequence (P05177 whole entry)

[21] = Drug excretion in rat urine assessed as phase 2 glucuronide metabolite; type: ADME
[22] = Drug excretion in rat bile assessed as phase 2 glucuronide metabolite; type: ADME
[23] = Drug excretion in rat urine assessed as sulfate metabolite; type: ADME
[24] = Drug excretion in rat bile assessed as sulfate metabolite; type: ADME
Rattus norvegicus [25] = assay: Analgesic activity in monoiodoacetic acid-induced joint pain rat model assessed as inhibition of differential weight bearing capacity at 1 mg/kg, po administered 20 days post MIA challenge relative to vehicle treated control; type: functional, organism-based; set-up: dose 1 mg/kg
Outline: (§3)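 Rats got 0.3 mg MIA intra-articular into the right knee and saline into the left on day 0. On day 20 they were randomized and dosed po with vehicle (1% CMC in water with 0.25% Tween 80), agonist 1 mg/kg, SR-144528 3 mg/kg, or antagonist given 30 min before agonist. Incapacitance (differential hind-limb weight bearing) was read 2 h after agonist; n = 6/group; Dunnett's test versus vehicle.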

Rattus norvegicus [26] = assay: Analgesic activity in monoiodoacetic acid-induced joint pain rat model assessed as inhibition of differential weight bearing capacity at 1 mg/kg, po administered 20 days post MIA challenge co-administered with 3 mg/kg SR-144528 relative to vehicle treated control; type: functional, organism-based; outline: as §3
Rattus norvegicus [27] = assay: Analgesic activity in monoiodoacetic acid-induced joint pain rat model assessed as inhibition of differential weight bearing capacity compound administered orally post MIA challenge measured 2 hrs after compound dose on day 12 post MIA challenge relative to vehicle treated control; type: functional; conditions: po
Outline: (§4)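 MIA knee-joint pain in rats; oral doses of 0.1, 0.3 and 1 mg/kg, with diclofenac 5 mg/kg po as comparator. Differential hind-limb weight bearing was measured by incapacitance tester on day 12 post MIA, 2 h after dosing; n = 5/group; Student's t-test versus vehicle. ED50 was derived from the dose response.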

Rattus norvegicus [28] = assay: Analgesic activity in monoiodoacetic acid-induced joint pain rat model assessed as inhibition of differential weight bearing capacity at 1 mg/kg, po bid for 5 days starting 20 days post MIA challenge relative to vehicle treated control; type: functional, organism-based; set-up: dose 1 mg/kg
Outline: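 MIA knee-joint pain model in rats; repeat oral dosing at 1.0 mg/kg bid for 5 days. Incapacitance efficacy was compared between day 1 and day 5, and plasma exposures were monitored over the period.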

Rattus norvegicus [29] = assay: Toxicity in rat assessed as hypothermia up to 30 mg/kg, po; type: organism-based; set-up: dose 30 mg/kg, route oral; conditions: in vivo
Outline: (§5)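 Rats were dosed orally up to 30 mg/kg and checked for hypothermia and for rotorod performance. CP-55,940 0.5 mg/kg ip served as positive control.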

Rattus norvegicus [30] = assay: Toxicity in rat assessed as behavioral impairment up to 30 mg/kg, po by rotorod test; type: organism-based; set-up: dose 30 mg/kg, route oral; conditions: in vivo; outline: as §5
[31] = Lipophilicity, log P of the compound; type: physicochemical; conditions: octanol/water
[32] = Aqueous solubility of the compound at pH 6.5; type: physicochemical
Outline: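 Aqueous solubility measured at pH 6.5.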

[33] = Dissociation constant, pKa of the compound; type: physicochemical
Rattus norvegicus [34] = assay: Analgesic activity in monoiodoacetic acid-induced joint pain rat model assessed as inhibition of differential weight bearing capacity at 5 mg/kg, po measured 2 hrs after compound dose on day 12 post MIA challenge relative to vehicle treated control; type: functional, organism-based; set-up: dose 5 mg/kg; outline: as §4

## CCN1CCN(c2nc(C)nc3c2nc(-c2ccccc2Cl)n3CCCOC)CC1
Cannabinoid receptor 2 [1]
  EC50: 4.3 nM
Cannabinoid receptor 2 [2]
  Efficacy: 96.5%
Cannabinoid receptor 1 [3]
  EC50: 1380 nM
Cannabinoid receptor 1 [4]
  Efficacy: 25.7%
[5]
  metabolised at 0.5 h, 2 µM: 36%
[6]
  metabolised at 0.5 h, 2 µM: 71%
[7]
  metabolised at 0.5 h, 2 µM: 99%

## Cc1nc(N2CCN(C)CC2)c2nc(-c3ccccc3Cl)n(CC(C)(C)O)c2n1
Cannabinoid receptor 2 [1]
  EC50: 5.9 nM
Cannabinoid receptor 2 [2]
  Efficacy: 85.4%
Cannabinoid receptor 1 [3]
  EC50: > 100000 nM
[5]
  metabolised at 0.5 h, 2 µM: 24%
[6]
  metabolised at 0.5 h, 2 µM: 92%
[7]
  metabolised at 0.5 h, 2 µM: 52%
Rattus norvegicus [8]
  inhibition: 83%

## COC(=O)NCCn1c(-c2ccccc2Cl)nc2c(N3CCN(C)CC3)nc(C)nc21
[5]
  metabolised at 0.5 h, 2 µM: 14%
[6]
  metabolised at 0.5 h, 2 µM: 25%
[7]
  metabolised at 0.5 h, 2 µM: 62%

## Cc1nc(N2CCN(C)CC2)c2nc(-c3ccccc3Cl)n([C@H](C)CO)c2n1
Cannabinoid receptor 2 [1]
  EC50: 22.4 nM
Cannabinoid receptor 2 [2]
  Efficacy: 81.8%
Cannabinoid receptor 1 [3]
  EC50: > 100000 nM
[5]
  metabolised at 0.5 h, 2 µM: 22%
[6]
  metabolised at 0.5 h, 2 µM: 50%
[7]
  metabolised at 0.5 h, 2 µM: 42%
Rattus norvegicus [8]
  inhibition: 20%
[9]
  clearance: 32 mL/min/kg
[10]
  Vd: 6 L/kg
[11]
  half-life: 2.3 h
[12]
  AUC: 514 ng·h/mL
[13]
  Cmax: 87 ng/mL
[14]
  bioavailability: 38%
[15]
  clearance: 38 mL/min/kg
[16]
  Vd: 4 L/kg
[17]
  half-life: 1.7 h
[18]
  AUC: 437 ng·h/mL
[19]
  Cmax: 43 ng/mL
[20]
  bioavailability: 23%
MDCK
  permeability: impermeable
Cytochrome P450 3A4
  Activity: Not Active
Cytochrome P450 1A2
  Activity: Not Active
Cytochrome P450 2D6
  Activity: Not Active
Cytochrome P450 2C9
  Activity: Not Active
CYP3A4
  metabolised: 80%
CYP2C9
  metabolised: 80%
CYP1A2
  metabolised: 80%
[21]
  Drug excretion: metabolite_detected
[22]
  Drug excretion: metabolite_detected
[23]
  Drug excretion: metabolite_detected
[24]
  Drug excretion: metabolite_detected
Rattus norvegicus [25]
  inhibition: Active
Rattus norvegicus [26]
  inhibition: inactive
Rattus norvegicus [27]
  ED50: 0.16 mg/kg
Rattus norvegicus [28]
  inhibition: Active
Rattus norvegicus [29]
  Activity: Toxic
Rattus norvegicus [30]
  Activity: Toxic
[31]
  logP: 3.1
[32]
  solubility: 1800 µg/mL (≈ 4.49 mM)
[33]
  pKa: 7.5
Rattus norvegicus [34]
  inhibition: Active
